Our source for the relative binding affinity (RBA) values is ChEMBL document CHEMBL1126822, “7 alpha-Methyl- and 11 beta-ethoxy-substitution of [125I]-16 alpha-iodoestradiol: effect on estrogen receptor-mediated target tissue uptake” (J Med Chem, 1993).

Structures are written as SMILES.

For this assay, the target named is Estrogen receptor (Mus musculus) (UniProt O08537+P19785). In words: Binding affinity at murine estrogen receptor by [3H]estradiol displacement. The assay is classed as protein assay. The method in brief: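 Competitive binding in murine uterine cytoplasmic extracts, incubated 18 h at 0-4 °C with 20 nM [3H]estradiol, with or without competing steroids from 2 nM to 20 μM. RBA = 100 × ratio of competitor to unlabeled estradiol concentration giving 50% competition of specific [3H]estradiol binding. Mean of three experiments with SD.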
Sequence of Estrogen receptor (Mus musculus) (O08537 whole entry, looked up): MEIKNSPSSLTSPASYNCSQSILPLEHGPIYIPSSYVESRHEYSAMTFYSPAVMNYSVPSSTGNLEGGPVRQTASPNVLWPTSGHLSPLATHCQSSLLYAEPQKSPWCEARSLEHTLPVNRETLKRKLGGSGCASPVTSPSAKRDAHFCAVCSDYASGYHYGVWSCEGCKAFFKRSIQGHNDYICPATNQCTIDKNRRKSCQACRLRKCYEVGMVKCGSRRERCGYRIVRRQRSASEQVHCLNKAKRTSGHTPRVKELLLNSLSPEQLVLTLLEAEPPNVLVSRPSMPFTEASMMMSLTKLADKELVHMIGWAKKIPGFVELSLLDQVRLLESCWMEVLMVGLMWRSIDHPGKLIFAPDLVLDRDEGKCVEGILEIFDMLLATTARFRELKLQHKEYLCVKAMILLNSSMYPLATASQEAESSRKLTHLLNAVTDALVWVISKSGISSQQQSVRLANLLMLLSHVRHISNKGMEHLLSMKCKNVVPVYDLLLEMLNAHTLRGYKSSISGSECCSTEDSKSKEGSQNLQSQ
Sequence of Estrogen receptor (Mus musculus) (P19785 whole entry, looked up): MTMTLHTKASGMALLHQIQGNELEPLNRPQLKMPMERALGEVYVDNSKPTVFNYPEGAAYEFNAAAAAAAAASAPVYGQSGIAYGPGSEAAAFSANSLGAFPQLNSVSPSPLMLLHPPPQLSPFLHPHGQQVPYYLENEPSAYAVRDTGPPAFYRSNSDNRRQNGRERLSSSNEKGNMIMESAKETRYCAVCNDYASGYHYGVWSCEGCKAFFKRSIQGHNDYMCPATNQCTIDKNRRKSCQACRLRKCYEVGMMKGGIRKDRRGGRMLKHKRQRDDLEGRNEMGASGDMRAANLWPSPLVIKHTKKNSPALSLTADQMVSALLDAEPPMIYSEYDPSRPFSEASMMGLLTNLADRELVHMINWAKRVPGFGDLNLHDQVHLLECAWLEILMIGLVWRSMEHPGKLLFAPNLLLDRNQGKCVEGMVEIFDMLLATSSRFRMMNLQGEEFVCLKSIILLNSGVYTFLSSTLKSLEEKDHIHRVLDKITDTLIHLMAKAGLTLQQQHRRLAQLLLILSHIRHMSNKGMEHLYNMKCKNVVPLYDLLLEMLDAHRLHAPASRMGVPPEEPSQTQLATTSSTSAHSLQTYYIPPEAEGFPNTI
The molecule `C[C@@H]1Cc2cc(O)ccc2[C@H]2CC[C@]3(C)C(=O)[C@@H](Br)C[C@H]3[C@H]12` gave a relative binding affinity (RBA) of 5.3.
Next, `CCO[C@H]1C[C@]2(C)[C@H](O)[C@H](Cl)C[C@H]2[C@@H]2CCc3cc(O)ccc3[C@H]21`: 0.8; `C[C@@H]1Cc2cc(O)ccc2[C@H]2CC[C@]3(C)[C@@H](O)[C@@H](Cl)C[C@H]3[C@H]12`: 4.3.
Next, `CCO[C@H]1C[C@]2(C)C(=O)[C@H](Br)C[C@H]2[C@@H]2CCc3cc(O)ccc3[C@H]21`: 0.8.
Next, `C[C@@H]1Cc2cc(O)ccc2[C@H]2CC[C@]3(C)[C@H](O)[C@H](Br)C[C@H]3[C@H]12`: 13.6; `CO[C@H]1C[C@]2(C)[C@@H](O)[C@H](Br)C[C@H]2[C@@H]2CCc3cc(O)ccc3[C@H]21`: 20; `CCO[C@H]1C[C@]2(C)C(=O)[C@H](Cl)C[C@H]2[C@@H]2CCc3cc(O)ccc3[C@H]21`: 0.8.
The molecule `C[C@@H]1Cc2cc(O)ccc2[C@H]2CC[C@]3(C)[C@@H](O)[C@H](Cl)C[C@H]3[C@H]12` came in with a relative binding affinity (RBA) of 71.5.
Next, `CCO[C@H]1C[C@]2(C)[C@@H](O)[C@H](Br)C[C@H]2[C@@H]2CCc3cc(O)ccc3[C@H]21`: 16.8; `C[C@@H]1Cc2cc(O)ccc2[C@H]2CC[C@]3(C)[C@@H](O)[C@H](Br)C[C@H]3[C@H]12`: 79.1; `C[C@@H]1Cc2cc(O)ccc2[C@H]2CC[C@]3(C)[C@@H](O)[C@@H](Br)C[C@H]3[C@H]12`: 7.1.
The result for `C[C@@H]1Cc2cc(O)ccc2[C@H]2CC[C@]3(C)C(=O)[C@H](Br)C[C@H]3[C@H]12` reads 28.4; that for `CCO[C@H]1C[C@]2(C)[C@H](O)[C@H](Br)C[C@H]2[C@@H]2CCc3cc(O)ccc3[C@H]21`, 1.1.
The molecule `C[C@@H]1Cc2cc(O)ccc2[C@H]2CC[C@]3(C)C(=O)[C@H](Cl)C[C@H]3[C@H]12` registered a relative binding affinity (RBA) of 33.8.
Next, `CCO[C@H]1C[C@]2(C)[C@@H](O)[C@H](Cl)C[C@H]2[C@@H]2CCc3cc(O)ccc3[C@H]21`: 14.9; `C[C@@H]1Cc2cc(O)ccc2[C@H]2CC[C@]3(C)[C@H](O)[C@H](Cl)C[C@H]3[C@H]12`: 16.6.
Next, `CCO[C@H]1C[C@]2(C)[C@@H](O)[C@@H](Br)C[C@H]2[C@@H]2CCc3cc(O)ccc3[C@H]21`: 0.6.
